Pf Dd2 inh: P. falciparum Dd2 growth inhibition. activity change, % at 10 µM. 94,000 tested, 2.3% active. SYBR Green, 72 h; stronger effect = lower value; in the data active = activity change below about -80%; inconclusive = no clear call, values can overlap the other calls
T cruzi growth-1: inhibitors of T. cruzi proliferation; AID 624255; T. cruzi beta-gal in NIH3T3, GalScreen luminescence, 90 h; 77,000 tested, 5.9% active; inhibition, % at 8.34 µM;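 active = mean inhibition above about 93%, with at least 55% of replicates each passing it, limit read from the data, passing the limit was not always enough; inconclusive = only one of those two conditions holds; inactive = neither condition holds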
KDM4C inh: KDM4C (human) demethylase inhibition | Q9H3R0 | GST-KDM4C 2-372, H3K9me3 peptide, LANCE TR-FRET | inhibition, % at 12.5 µM | 96,000 tested, 0.15% active | AID 720574;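 active = mean replicate inhibition above about 25%, with at least 55% of replicates also reaching it, limit read from the data, passing the limit was not always enough; inconclusive = only one of those two conditions met; inactive = neither condition met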
Target sequence (Q9H3R0 2-372 limits assumed): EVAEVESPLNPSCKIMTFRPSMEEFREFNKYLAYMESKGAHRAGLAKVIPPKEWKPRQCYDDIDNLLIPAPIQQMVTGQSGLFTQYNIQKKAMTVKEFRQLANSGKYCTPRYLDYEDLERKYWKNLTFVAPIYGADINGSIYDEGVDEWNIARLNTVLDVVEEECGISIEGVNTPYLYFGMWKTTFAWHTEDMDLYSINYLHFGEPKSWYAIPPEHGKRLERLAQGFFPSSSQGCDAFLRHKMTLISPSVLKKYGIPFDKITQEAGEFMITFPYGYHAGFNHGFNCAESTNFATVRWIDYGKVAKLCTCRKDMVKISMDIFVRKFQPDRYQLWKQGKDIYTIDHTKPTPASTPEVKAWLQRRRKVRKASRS
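Compound: one test concentration per compound; Material: GST-GASC-1 enzyme fragment 2-372; Amount: GASC-1 enzyme at 10 nM final in reaction; Also added: H3K9me3 peptide substrate, Fe(II), 2-oxoglutarate; Technique: LANCE TR-FRET; Times: 30 min demethylation and 1 h detection at room temperature.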
IDH1 R132H inh: IDH1 R132H (human) inhibition. O75874. IDH1 R132H reductase, diaphorase/resazurin fluorescence, 60 min. inhibition, % at 10 µM. 70,000 tested, 0.18% active. AID 624101; in the data active = inhibition above about 34%; inconclusive = no clear call, values can overlap the other calls; inactive = below about 11%;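 note: 0% = DMSO and 100% = no enzyme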
Target sequence (O75874 whole entry R132H): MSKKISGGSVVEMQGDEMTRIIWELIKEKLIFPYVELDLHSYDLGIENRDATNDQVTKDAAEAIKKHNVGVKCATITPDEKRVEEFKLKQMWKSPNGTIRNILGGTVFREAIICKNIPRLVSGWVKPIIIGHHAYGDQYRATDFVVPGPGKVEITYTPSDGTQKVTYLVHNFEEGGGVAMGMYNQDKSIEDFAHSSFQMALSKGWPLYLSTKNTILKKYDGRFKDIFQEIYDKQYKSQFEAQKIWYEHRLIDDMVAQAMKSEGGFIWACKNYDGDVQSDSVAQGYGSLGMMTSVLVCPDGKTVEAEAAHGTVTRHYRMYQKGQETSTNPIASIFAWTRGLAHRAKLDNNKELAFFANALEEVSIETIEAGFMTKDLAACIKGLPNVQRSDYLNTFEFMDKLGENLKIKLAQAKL
T cruzi growth-2: inhibitors of T. cruzi proliferation; T. cruzi beta-gal in NIH3T3, GalScreen luminescence, 90 h; shares compounds with T cruzi growth-1; AID 651739; inhibition, % at 8.35 µM; 5,600 tested, 72% active;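 active = mean replicate inhibition above about 95% and at least 55% of replicates individually reaching it, limit read from the data; inconclusive = only one of the two criteria is met; inactive = neither criterion is met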
T cruzi growth-3: inhibitors of T. cruzi proliferation. T. cruzi beta-gal in NIH3T3, GalScreen luminescence, 90 h. shares compounds with T cruzi growth-1. inhibition, % at 2.09 µM. AID 651740. 5,600 tested, 21% active;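 active = mean inhibition above about 95%, with at least 55% of replicates also reaching it, limit read from the data; inconclusive = meets just one of the two conditions; inactive = meets neither condition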;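 note: plate controls were neutral control median for no effect and positive control median for full effect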
3T3 cytotox: NIH/3T3 (mouse) viability loss | AID 651742 | 5,600 tested, 14% active | shares compounds with T cruzi growth-1 | cytotoxicity (signal decrease), % at 8.35 µM | NIH/3T3 viability, CellTiter-Glo ATP luminescence, 90 h;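 active = mean signal decrease across replicates above about 35% based on untreated-well scatter, with enough replicates individually passing, limit read from the data; inconclusive = no rule stated though some were filed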;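 note: 0% = median of neutral control wells and 100% = median of positive control wells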
3T3 cytotox 2: kills mouse NIH/3T3 fibroblasts | inhibition, % at 24.9 µM | NIH/3T3 viability, CellTiter-Glo ATP luminescence, 90 h | 5,600 tested, 56% active | shares compounds with T cruzi growth-1 | AID 651744;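 active = mean loss of cell viability signal at or above a set limit, and enough replicates individually reaching it; inconclusive = meets only the mean limit or only the replicate share; inactive = meets neither condition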;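 note: 0% = median of neutral control wells and 100% = median of positive control wells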
Numbers without * were called inactive; ? = inconclusive; / = no result shown. This is a sample that favours compounds with a hit; in the whole collection about 5.9% have one here.

SMILES | Pf Dd2 inh | T cruzi growth-1 | KDM4C inh | IDH1 R132H inh | T cruzi growth-2 | T cruzi growth-3 | 3T3 cytotox | 3T3 cytotox 2
Cc1ccc(S(=O)(=O)Nc2ccc3c(c2)C(=O)N([C@@H](C)CO)C[C@@H](C)[C@@H](CN(C)C(=O)NC2CCCCC2)OCCCC[C@@H](C)O3)cc1 | -11.0 | 100.9* | -0.7 | -0.1 | 98.7* | 70.7 | -20.9 | 31.0
C[C@@H]1CN([C@@H](C)CO)C(=O)c2ccccc2-c2ccccc2CO[C@H]1CN(C)Cc1ccncc1 | 9.3 | 81.4 | 3.3 | 2.5 | / | / | / | /
CO[C@@H]1CN(C)C(=O)c2ccc(NS(=O)(=O)c3cccc(F)c3)cc2OC[C@@H](C)N(Cc2cc(F)ccc2F)C[C@@H]1C | -13.9 | / | 1.9 | 0.2 | / | / | / | /
CC(C)NC(=O)N1[C@@H](CO)[C@H](c2ccccc2)C12CN(C(=O)c1ccccn1)C2 | -29.5 | / | -0.8 | / | / | / | / | /
C[C@@H]1CN([C@H](C)CO)C(=O)c2ccccc2-c2ccccc2CO[C@@H]1CN(C)C(=O)Nc1ccnc(N2CCOCC2)c1 | -15.3 | ? | 2.4 | -0.1 | 89.0 | 32.8 | -2.1 | 6.8
CC(C)NC(=O)N(C)C[C@H]1OCCCC[C@@H](C)Oc2ccc(NC(=O)c3ccncc3)cc2C(=O)N([C@H](C)CO)C[C@@H]1C | 9.8 | 95.7* | -0.3 | -0.9 | 29.3 | 28.6 | -0.7 | 4.4
C[C@@H]1CN([C@H](C)CO)S(=O)(=O)c2ccc(C#Cc3ccc(F)cc3)cc2O[C@H]1CN(C)S(C)(=O)=O | -72.4 | 96.9* | -2.7 | 0.0 | 98.2* | 38.5 | ? | 55.0*
C[C@H](CO)N1C[C@H](C)[C@H](CN(C)C(=O)C2CC2)OCc2ccccc2-c2c(n(C)c3ccccc23)C1=O | -22.1 | ? | 1.6 | -4.1 | 70.4 | 18.9 | 3.0 | 38.4*
O=C(Nc1cc(F)ccc1F)N1CCCCN2[C@@H](CO)[C@H](c3ccc(-c4ccncc4)cc3)[C@@H]2C1 | 9.6 | 68.6 | -0.7 | / | / | / | / | /
O=C(C[C@H]1CC[C@@H](NC(=O)c2ccncc2)[C@@H](CO)O1)NCCc1ccncc1 | -3.7 | / | 1.3 | 0.4 | / | / | / | /
CO[C@@H]1CN(C)C(=O)c2cc(NC(=O)C3CCOCC3)ccc2OC[C@@H](C)N(CC2CC2)C[C@@H]1C | -36.3 | 98.9* | 0.7 | 0.1 | 46.4 | 10.2 | -14.1 | 6.0
COc1cccc(NC(=O)N2C[C@H](O)COC[C@@H]3O[C@@H](CC(=O)NC4Cc5ccccc5C4)CC[C@H]32)c1 | 13.3 | 31.8 | 0.4 | / | / | / | / | /
CNC[C@@H]1Oc2cc(C#Cc3ccc(OC)cc3)ccc2S(=O)(=O)N([C@H](C)CO)C[C@H]1C | -55.6 | 103.1* | -3.5 | 0.6 | 106.9* | 81.3 | 15.4 | 104.7*
COc1cc(CN2C[C@@H]3N[C@H](C2)C3c2ccc(-c3cccc(OC)c3)cc2)cc(OC)c1 (some centres undefined) | -75.1 | / | 0.1 | / | / | / | / | /
COCC(=O)N1CCCCN2[C@H](C1)[C@@H](c1ccc(-c3ccc(F)cc3)cc1)[C@@H]2CO | 9.2 | 80.6 | -0.4 | / | / | / | / | /
N#C[C@@H]1[C@@H](c2ccc(C3=CCCCC3)cc2)[C@H](CO)N1C(=O)c1cccc(F)c1 | 14.6 | 100.3* | -0.7 | / | 87.6 | 32.7 | 5.2 | 75.7*
COc1cccc(S(=O)(=O)N(C)C[C@H]2Oc3ncc(C#CC(C)C)cc3C(=O)N([C@H](C)CO)C[C@H]2C)c1 | -19.9 | 73.8 | 0.9 | / | / | / | / | /
Cc1ccc(S(=O)(=O)N(C)C[C@H]2Oc3ccc(NS(=O)(=O)c4cn(C)cn4)cc3C(=O)N([C@H](C)CO)C[C@H]2C)cc1 | 32.1 | -4.2 | 1.1 | -0.1 | / | / | / | /
CC(C)NC(=O)Nc1cccc2c1O[C@H](CN(C)Cc1ccc(Oc3ccccc3)cc1)[C@H](C)CN([C@@H](C)CO)C2=O | -71.4 | 53.8 | -1.5 | -0.9 | / | / | / | /
CO[C@H]1CN(C)C(=O)c2ccc(NC(=O)C3CC3)cc2OC[C@H](C)N(C(=O)c2cccnc2)C[C@H]1C | 19.7 | -31.1 | -0.2 | 0.0 | / | / | / | /
Cc1ccc(-c2nnc(SCC(=O)c3ccc([N+](=O)[O-])cc3)o2)cc1 | / | / | / | 0.9 | / | / | / | /
Cc1ccc(S(=O)(=O)N(C)C[C@@H]2Oc3cc(C#CC4CCCC4)ccc3S(=O)(=O)N([C@@H](C)CO)C[C@H]2C)cc1 | -69.2 | 126.7* | 6.5 | -0.4 | 101.1* | 99.2* | 45.9* | 77.1*
CO[C@@H]1CN(C)C(=O)c2cc(NC(=O)NC(C)C)ccc2OC[C@H](C)N(Cc2ccc(-c3ccccn3)cc2)C[C@H]1C | -30.3 | -20.3 | 0.8 | -0.2 | / | / | / | /
O=C(C1CC1)N1CCCCN2[C@@H](CO)[C@H](c3ccc(C#CC4(O)CCCC4)cc3)[C@@H]2C1 | 20.1 | 77.1 | / | / | / | / | / | /
CC(C)NC(=O)N(C)C[C@H]1OCCCC[C@H](C)Oc2ccc(NC(=O)c3ccncc3)cc2C(=O)N([C@@H](C)CO)C[C@H]1C | 11.0 | 41.1 | -2.1 | 12.9 | / | / | / | /
SMILES | Pf Dd2 inh | T cruzi growth-1 | KDM4C inh | IDH1 R132H inh | T cruzi growth-2 | T cruzi growth-3 | 3T3 cytotox | 3T3 cytotox 2
N#C[C@@H]1[C@H](c2ccccc2-c2ccccc2F)[C@@H](CO)N1C(=O)Cc1ccccc1 | 15.3 | / | -0.6 | / | / | / | / | /
C[C@H]1CCCCO[C@@H](CN(C)Cc2ccc(C(F)(F)F)cc2)[C@@H](C)CN([C@@H](C)CO)C(=O)c2cc(NS(=O)(=O)c3cccs3)ccc2O1 | -52.7 | 111.9* | -0.9 | 0.2 | 89.8 | 58.2 | 18.0 | 105.1*
Cc1ccc(S(=O)(=O)Nc2ccc3c(c2)C(=O)N([C@H](C)CO)C[C@@H](C)[C@H](CN(C)CC2CCCCC2)OCCCC[C@@H](C)O3)cc1 | -63.4 | ? | -0.9 | / | 101.7* | 84.5 | 27.2 | 103.7*
Cc1nnc(SCC(=O)Nc2ccc(Br)cc2F)s1 | / | / | / | -0.6 | / | / | / | /
C[C@@H]1CN([C@H](C)CO)C(=O)c2cc(Br)cnc2O[C@H]1CN(C)CC1CCOCC1 | 35.2 | -180.2 | 0.1 | 0.7 | / | / | / | /
Cc1noc(C)c1S(=O)(=O)N(C)C[C@H]1OCCCC[C@@H](C)Oc2ccc(NC(=O)Nc3cccc4ccccc34)cc2C(=O)N([C@@H](C)CO)C[C@@H]1C | ? | 105.2* | -2.2 | -1.7 | 106.7* | 66.7 | 17.1 | 16.4
O=C(c1cccnc1)N1CCCCN2[C@H](C1)[C@@H](c1ccc(C#Cc3cccnc3)cc1)[C@@H]2CO | 1.9 | 82.7 | -1.1 | / | / | / | / | /

High-throughput results (PubChem)
